One may read the inhibition as the relative decrease from the control value, in per cent.

Molecules are shown by their SMILES. Calls of active or inactive are those of the source.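 How the source made its calls, unless noted: active means a full or partial loss of lipid-probe fluorescence in the fish gall bladder, intestine or both, judged by eye; inactive means no fluorescence loss, or compound toxic to the fish.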

The nature of experiment [1]: inhibitors of TNFa-induced NFkB p65 translocation, primary screen, imaging, HUVEC, MLSMR starter and 10KST1 sets (AID 438;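 active means inhibition above 20% together with a positive visual image hit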;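 further: compound added about 3h40 before a 20 min TNFalpha stimulation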;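 on inhibition: signal is the nuclear over cytoplasmic p65 intensity ratio per well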). As to conditions: HUVEC TNFa-induced p65 nuclear translocation; cell count: measured here: nuclei count (cytotoxicity indicator), at 2.08 µM; inhibition: at 2 µM, stronger effect = higher value, 0% TNFa-plus-vehicle, 100% no-TNFa wells.
The nature of experiment [2]: endothelial E-selectin expression blockers – imaging, HUVEC, immunofluorescence, MLSMR starter and 10KST1 sets, primary screen (AID 487;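 active means visually confirmed hit in the image check and inhibition above 20%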;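 on inhibition: signal is fraction of cell area covered by stained E-selectin grains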;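 on nuclei count: 100% = median nuclei count of all wells on the same plate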). As to conditions: HUVEC TNFalpha-induced E-selectin immunofluorescence imaging, at 2 µM; inhibition: stronger effect = higher value; nuclei count: measured here: cell number, toxicity.
Experiment [3] in a line: Primary imaging screen for DUSP6 inhibitors that restore phospho-Erk in transfected HeLa cells, chemical complementation (AID 609;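 active means compounds giving at least 50% inhibition in the cell-based MKP-3 phosphatase rescue imaging test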;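 on inhibition: phospho-Erk level distribution per well compared with pooled transfected vehicle control wells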). The settings on record: HeLa MKP-3 transfected, phospho-Erk imaging KS statistic, at 10 µM, cells stimulated with TPA for 15 min.
Experiment [4] addresses Dual specificity protein phosphatase 6 (Homo sapiens) (UniProt Q16828). The experiment is described as above. The settings on record: HeLa MKP-3 transfected, phospho-Erk imaging KS statistic; at 10 µM; stronger effect = higher value; cells stimulated with TPA for 15 min.
Experiment [5] has as its target Voltage-gated potassium channel subunit beta-2 (Rattus norvegicus) (UniProt P62483). Description: inhibitors of rat Kvbeta2 reductase activity – biochemical, NADPH fluorescence, primary screen (AID 622;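 active means fluorescence slope higher than the sample average by over 3 SD, cut at about -0.22 in these data, passing the limit was not always enough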;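 further: slope of raw intensity against log time taken from 70 to 1610 s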). The settings on record: recombinant KvBeta, 4-cyanobenzaldehyde reduction, at 10 µM, stronger effect = higher value.
Experiment [6] shares this target. Description: enhancers of rat Kvbeta2 NADPH turnover – biochemical, NADPH fluorescence, primary screen (AID 623;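 active means NADPH fluorescence slope more negative than the mean of all samples by about 3 SD, 99.7% confidence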;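 further: fluorescence intensity change per second fitted from 20 to 320 s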). The settings on record: Recombinant KvBeta, NADPH fluorescence decrease slope, 10 min; at 10 µM; stronger effect = lower value.
For experiment [7], the target named is Alpha-2C adrenergic receptor (Homo sapiens) (UniProt P18825). Description: compounds altering alpha2C-coupled GIRK flux – cell-based, HEK293 alpha2C/GIRK1/2, thallium flux, primary screen (AID 624;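 active means fluorescence slope after compound addition differing from the mean of all screened samples at 99.7% confidence, in either direction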;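 further: slope of fluorescence ratio to pre-addition baseline per second over 15 to 24 s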). As to conditions: thallium flux BTC fluorescence, at 10 µM, actives lie on both sides.
Sequence of Alpha-2C adrenergic receptor (Homo sapiens) (P18825 whole entry, looked up): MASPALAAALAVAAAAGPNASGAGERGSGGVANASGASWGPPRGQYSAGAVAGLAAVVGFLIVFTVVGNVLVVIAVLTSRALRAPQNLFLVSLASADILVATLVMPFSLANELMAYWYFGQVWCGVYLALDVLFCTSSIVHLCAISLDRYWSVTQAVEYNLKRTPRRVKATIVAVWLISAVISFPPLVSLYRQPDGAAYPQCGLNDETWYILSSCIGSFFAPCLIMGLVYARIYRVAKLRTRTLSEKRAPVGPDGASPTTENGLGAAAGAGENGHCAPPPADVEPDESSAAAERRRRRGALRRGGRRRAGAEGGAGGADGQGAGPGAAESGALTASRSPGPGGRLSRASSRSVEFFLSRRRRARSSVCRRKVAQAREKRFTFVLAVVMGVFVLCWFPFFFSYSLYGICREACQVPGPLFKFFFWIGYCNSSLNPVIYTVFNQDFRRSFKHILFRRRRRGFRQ
Experiment [8] can be described thus: inhibitors of larval lipid processing in zebrafish, primary screen, whole organism, PED6 fluorescence, gall bladder and intestine (AID 686).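 Further: larvae 5 to 7 days old with five fish per well; signal comes from phospholipase A2 cleavage of quenched PED6 carried via bile; overnight exposure to compound and PED6 before scoring.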 As to conditions: Zebrafish larvae PED6 lipid processing, fluorescence scoring; screened at 20 µM (by protocol). Summed up:
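system = live zebrafish larvae aged 5-7 days, whole organism | probe or stimulus = ingested quenched lipid PED6 at 100 nM | doses = 20 µM single dose | timing = overnight exposure | detection = fluorescence microscopy with visual scoring of gall bladder and intestine | read-out = visual per-well fluorescence inhibition score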

Experiment [9] is described as follows: loss of swimming-algae plug formation – whole organism, Chlamydomonas reinhardtii, WT vs cilia-less mutant, absorbance, 96-well, primary screen (AID 463189;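 active means inhibition at or above 50% relative to wild type and mutant plate controls; inactive means inhibition below 50%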;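 further: 0% = wild type cc124 cells in DMSO and 100% = ciliumless bld1 mutant cells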). The settings on record: Chlamydomonas reinhardtii gravitaxis, OD600 absorbance, 2 days; at 10 µM; stronger effect = higher value.
[10] abbreviates: measured here: cell density z-score.
[11] abbreviates: measured here: nuclear c-Myc green intensity z-score.
Where [12] appears, read: measured here: nuclear pErk red intensity z-score, stronger effect = higher value.

Sequence of Voltage-gated potassium channel subunit beta-2 (Rattus norvegicus) (P62483 whole entry, looked up): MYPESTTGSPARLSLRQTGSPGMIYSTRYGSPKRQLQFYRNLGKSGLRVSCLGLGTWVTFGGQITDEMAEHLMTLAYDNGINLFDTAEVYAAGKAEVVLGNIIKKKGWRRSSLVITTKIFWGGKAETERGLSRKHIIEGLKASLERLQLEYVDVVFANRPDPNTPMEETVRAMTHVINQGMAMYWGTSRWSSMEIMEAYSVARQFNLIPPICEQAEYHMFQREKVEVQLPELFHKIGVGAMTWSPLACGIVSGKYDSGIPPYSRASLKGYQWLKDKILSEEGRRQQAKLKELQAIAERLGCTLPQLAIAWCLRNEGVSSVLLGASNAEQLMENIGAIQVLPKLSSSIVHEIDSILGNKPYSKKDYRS
Sequence of Dual specificity protein phosphatase 6 (Homo sapiens) (Q16828 whole entry, looked up): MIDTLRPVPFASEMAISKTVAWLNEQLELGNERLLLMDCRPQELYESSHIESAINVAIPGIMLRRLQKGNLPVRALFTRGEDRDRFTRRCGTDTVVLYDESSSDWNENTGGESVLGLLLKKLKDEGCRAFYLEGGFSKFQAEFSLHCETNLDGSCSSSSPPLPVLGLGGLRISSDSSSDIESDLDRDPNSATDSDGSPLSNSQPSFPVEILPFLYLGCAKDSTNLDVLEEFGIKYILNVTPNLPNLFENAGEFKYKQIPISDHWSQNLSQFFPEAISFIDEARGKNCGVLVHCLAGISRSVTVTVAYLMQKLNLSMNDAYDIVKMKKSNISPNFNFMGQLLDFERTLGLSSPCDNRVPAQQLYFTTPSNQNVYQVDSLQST

In the case of `Cc1cc(C)cc(CC2CC(=O)N(c3cc(C)on3)C2=O)c1` (stereo unspecified), the cell count in experiment [1] worked out at 491. Also, the inhibition was -7% (inactive) in experiment [1], -80.4% (inactive) in experiment [2], 3.66% (inactive) in experiment [4] and 2.69% (inactive) in experiment [9]. In addition, the nuclei count in experiment [2] was 132%. In addition, the z-score in experiment [3] (setting [10]) was -0.204; in experiment [3] (setting [11]) it was -0.209; in experiment [3] (setting [12]), 1.15. The fluorescence slope in experiment [5] is -0.517 (inactive). Also, the NADPH fluorescence slope in experiment [6] was -6.6e-05 (inactive). For the same compound, the slope in experiment [7] is 0.00547 (inactive). Further, the call in experiment [8] was inactive.

Turning to `CCOC(=O)c1nc2nc(C)c(Cl)c(=O)n2[nH]1`, the cell count in experiment [1] was determined as 529. For the same compound, the inhibition in experiment [1] is 3.9% (inactive); in [2] it was -83.9% (inactive); in experiment [4] it was 14% (inactive); in [9], 0.754% (inactive). The same compound had a nuclei count in experiment [2] of 153%. Moreover, the z-score was 0.438 in experiment [3] (setting [10]), -0.565 in [3] (setting [11]) and -0.252 in [3] (setting [12]). Besides, the fluorescence slope in [5] is -0.497 (inactive). The NADPH fluorescence slope in [6] is -4.1e-05 (inactive). The slope in experiment [7] is 0.00501 (inactive). Moreover, the call in [8] was inactive.

As to `CN1C2C=C3C(C#N)=C(N)C(C#N)(C#N)[C@@H](c4ccsc4)[C@@H]3C1CC2` (stereo partly specified), in experiment [1], the cell count came to 589. Further, the inhibition in experiment [1] is -9.3% (inactive); in experiment [2], 24% (inactive); in [4], 28.1% (inactive); in [9], 6.82% (inactive). The same compound registered a nuclei count in experiment [2] of 148%. Further, the z-score in experiment [3] (setting [10]) is 1.76; in experiment [3] (setting [11]), -1; in experiment [3] (setting [12]) it was -0.0532. For the same compound, the fluorescence slope in experiment [5] was -0.396 (inactive). In addition, the NADPH fluorescence slope in experiment [6] is 4.1e-06 (inactive). The slope in experiment [7] is 0.00648 (inactive). In [8], the compound was classed as inactive.

Take `CCOC(=O)c1c(N)sc2c1CCC1C(=O)N(C3CCCCC3)C(=O)C21` (stereo unspecified): the cell count in [1] came out at 593. Further, the inhibition was -15.5% (inactive) in experiment [1], -59.6% (inactive) in experiment [2], -11% (inactive) in experiment [4] and -3.12% (inactive) in experiment [9]. This compound registered a nuclei count in [2] of 170%. The values for the z-score in experiment [3] (setting [10]), in experiment [3] (setting [11]) and in experiment [3] (setting [12]) were -0.619, -0.159 and 0.799, respectively. Also, the fluorescence slope in experiment [5] was -0.362 (inactive). In addition, the NADPH fluorescence slope in experiment [6] was -3.1e-06 (inactive). The slope in [7] was 0.0048 (inactive). Moreover, the outcome in [8] was inactive.

On to `N/C(CCCN1CCCCC1)=N/O`, for which the cell count in experiment [1] turned out to be 498. For the same compound, the inhibition is -6% (inactive) in [1], 28.3% (inactive) in experiment [2], 17.3% (inactive) in experiment [4] and 12.2% (inactive) in experiment [9]. The compound further had a nuclei count in [2] of 108%. The figures for the z-score in experiment [3] (setting [10]), in [3] (setting [11]) and in experiment [3] (setting [12]) were 1.83, -0.291 and 0.182, respectively. For the same compound, the fluorescence slope in [5] is -0.509 (inactive). For the same compound, the NADPH fluorescence slope in [6] is -8e-06 (inactive). Moreover, the slope in [7] was 0.00607 (inactive). Besides, the compound was called inactive in experiment [8].

As for `CCC1(C)Cc2c(sc3c2c(=O)n(C)c2nnc(SCc4ccccc4)n32)CO1` (stereo unspecified), the cell count in experiment [1] turned out to be 584. The inhibition is 1.3% (inactive) in [1], -171% (inactive) in experiment [2], 3.56% (inactive) in experiment [4] and 16.4% (inactive) in [9]. Moreover, the nuclei count in [2] stood at 156%. The z-score in experiment [3] (setting [10]) was -0.0769; in [3] (setting [11]), -0.7; in experiment [3] (setting [12]), -1.21. Besides, the fluorescence slope in experiment [5] was -0.286 (inactive). Moreover, the NADPH fluorescence slope in experiment [6] was -6.4e-06 (inactive). Moreover, the slope in experiment [7] was 0.00603 (inactive). Further, in [8], the result was inactive.

Take `CCOc1cccc(-c2nnc3sc(-c4ccc(C)cc4)nn23)c1`: the cell count in experiment [1] worked out at 588. Besides, the inhibition is -12% (inactive) in [1], -113% (inactive) in [2], -9.66% (inactive) in [4] and -1.49% (inactive) in experiment [9]. This compound also displayed a nuclei count in experiment [2] of 166%. Further, the z-score in [3] (setting [10]) is 0.29; in experiment [3] (setting [11]), -1.67; in [3] (setting [12]), 0.863. Moreover, in experiment [5], the fluorescence slope was -0.458 (inactive). In addition, the NADPH fluorescence slope in experiment [6] is -0.000137 (inactive). Also, the slope in experiment [7] is 0.00552 (inactive). The call in [8] was inactive.

The record behind these values is PubChem BioAssay.
